Assay results taken from ChEMBL document CHEMBL3259728, “Design, synthesis and biological evaluation of some novel substituted quinazolines as antitumor agents” (2014).

Key:
Assay type in all cases: functional
KM12 = assay: Growth inhibition of human KM12 cells assessed as cell growth at 10^-4 M after 48 hrs by SRB assay; details: KM12, 48 h, read-out: Activity
CCRF-CEM [1] = assay: Growth inhibition of human CCRF-CEM cells assessed as cell growth at 10^-4 M after 48 hrs by SRB assay; details: read-out: Activity
In short: (§1)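 Five-dose NCI panel protocol. Each dose (10^-4 to 10^-8 M, 10-fold steps) was given as 48 h continuous exposure, and protein was measured by SRB staining. Percentage growth at each level is [(Ti−Tz)/(C−Tz)]×100, where Tz is time-zero absorbance and C is untreated control.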

[2] = Growth inhibition of human Hs578T cells assessed as cell growth at 10^-5 M after 48 hrs by SRB assay; details: Hs-578T, read-out: Activity
SK-MEL-5 = assay: Growth inhibition of human SK-MEL-5 cells assessed as cell growth at 10^-8 M after 48 hrs by SRB assay; details: SK-MEL-5, 48 h, read-out: Activity
MDA-MB-435 = assay: Growth inhibition of human MDA-MB-435 cells assessed as cell growth at 10^-8 M after 48 hrs by SRB assay; details: MDA-MB-435, 48 h, read-out: Activity
Malme-3M [3] = assay: Growth inhibition of human MALME-3M cells assessed as cell growth at 10^-8 M after 48 hrs by SRB assay; details: read-out: Activity
U-251 = assay: Growth inhibition of human U251 cells assessed as cell growth at 10^-8 M after 48 hrs by SRB assay; details: U-251, 48 h, read-out: Activity
[4] = Growth inhibition of human OVCAR8 cells assessed as cell growth at 10^-5 M after 48 hrs by SRB assay; details: OVCAR-8, 48 h, read-out: Activity
[5] = Growth inhibition of human OVCAR4 cells assessed as cell growth at 10^-5 M after 48 hrs by SRB assay; details: OVCAR-4, 48 h, read-out: Activity
SNB-19 = assay: Growth inhibition of human SNB19 cells assessed as cell growth at 10^-5 M after 48 hrs by SRB assay; details: SNB-19, 48 h, read-out: Activity
HCT-116 = assay: Growth inhibition of human HCT116 cells assessed as cell growth at 10^-5 M after 48 hrs by SRB assay; details: HCT-116, 48 h, read-out: Activity
[6] = Growth inhibition of human HOP92 cells assessed as cell growth at 10^-5 M after 48 hrs by SRB assay; details: HOP-92, 48 h, read-out: Activity
CCRF-CEM [7] = assay: Growth inhibition of human CCRF-CEM cells assessed as cell growth at 10^-5 M after 48 hrs by SRB assay; details: read-out: Activity; in short: as §1
NCI-H226 [8] = assay: Growth inhibition of human NCI-H226 cells assessed as cell growth at 10^-6 M after 48 hrs by SRB assay; details: NCI-H226, 48 h, read-out: Activity
[9] = Growth inhibition of human RXF393 cells assessed as cell growth at 10^-7 M after 48 hrs by SRB assay; details: RXF 393, 48 h, read-out: Activity
CAKI-1 = assay: Growth inhibition of human CAKI-1 cells assessed as cell growth at 10^-7 M after 48 hrs by SRB assay; details: CAKI-1, 48 h, read-out: Activity; in short: as §1
NCI-H226 [10] = assay: Growth inhibition of human NCI-H226 cells assessed as cell growth at 10^-7 M after 48 hrs by SRB assay; details: NCI-H226, 48 h, read-out: Activity
[11] = Growth inhibition of human OVCAR4 cells assessed as cell growth at 10^-8 M after 48 hrs by SRB assay; details: OVCAR-4, 48 h, read-out: Activity
[12] = Cytotoxicity against human NCI-ADR-RES cells after 48 hrs by SRB assay
In short: (§2)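 NCI 60-cell-line panel of human tumour lines from nine cancer types. Continuous 48 h exposure at five 10-fold dilutions from 10^-4 to 10^-8 M, with 5-FU as positive control. SRB protein stain read spectrophotometrically at time zero, untreated control and each concentration. GI50, TGI and LC50 were derived from the [(Ti−Tz)/(C−Tz)]×100 growth relations, and out-of-range values are given as > or < the tested limits.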

[13] = Cytotoxicity against human OVCAR3 cells after 48 hrs by SRB assay; details: OVCAR-3, 48 h; in short: as §2
SF-268 = assay: Cytotoxicity against human SF268 cells after 48 hrs by SRB assay; details: SF-268, 48 h; in short: as §2
SW-620 = assay: Growth inhibition of human SW620 cells assessed as cell growth at 10^-6 M after 48 hrs by SRB assay; details: SW-620, 48 h, read-out: Activity
[14] = Growth inhibition of human HCC2998 cells assessed as cell growth at 10^-8 M after 48 hrs by SRB assay; details: HCC 2998, 48 h, read-out: Activity
MCF7 = assay: Cytotoxicity against human MCF7 cells after 48 hrs by SRB assay; details: MCF7, 48 h; in short: as §2
[15] = Growth inhibition of human BT549 cells assessed as cell growth at 10^-7 M after 48 hrs by SRB assay; details: BT-549, 48 h, read-out: Activity; in short: as §1
MDA-MB-231 = assay: Growth inhibition of human MDA-MB-231 cells assessed as cell growth at 10^-7 M after 48 hrs by SRB assay; details: MDA-MB-231, 48 h, read-out: Activity
Malme-3M [16] = assay: Growth inhibition of human MALME-3M cells assessed as cell growth at 10^-7 M after 48 hrs by SRB assay; details: read-out: Activity
[17] = Growth inhibition of human Hs578T cells assessed as cell growth at 10^-8 M after 48 hrs by SRB assay; details: Hs-578T, read-out: Activity
ACHN [18] = assay: Growth inhibition of human ACHN cells assessed as cell growth at 10^-8 M after 48 hrs by SRB assay; details: read-out: Activity; in short: as §1
PC-3 = assay: Growth inhibition of human PC3 cells assessed as cell growth at 10^-4 M after 48 hrs by SRB assay; details: PC-3, 48 h, read-out: Activity
[19] = Growth inhibition of human RXF393 cells assessed as cell growth at 10^-4 M after 48 hrs by SRB assay; details: RXF 393, 48 h, read-out: Activity
ACHN [20] = assay: Growth inhibition of human ACHN cells assessed as cell growth at 10^-4 M after 48 hrs by SRB assay; details: read-out: Activity; in short: as §1
[21] = read-out: LC50 (the source's name)
[22] = read-out: pLC50 (the source's name) (converted)

## Cc1ccc(-c2nc3ccc(Cl)cc3c(=O)n2/N=C/c2ccccc2)cc1
KM12
  growth at 100 µM: 63%
CCRF-CEM [1]
  growth at 100 µM: 57%
[2]
  growth at 10 µM: 3%
SK-MEL-5
  growth at 0.01 µM: 94%
MDA-MB-435
  growth at 0.01 µM: 98%
Malme-3M [3]
  growth at 0.01 µM: 92%
U-251
  growth at 0.01 µM: 99%
[4]
  growth at 10 µM: 30%
[5]
  growth at 10 µM: 23%
SNB-19
  growth at 10 µM: 34%
HCT-116
  growth at 10 µM: 37%
[6]
  growth at 10 µM: 43%
CCRF-CEM [7]
  growth at 10 µM: 86%
NCI-H226 [8]
  growth at 1 µM: 79%
[9]
  growth at 0.1 µM: 101%
CAKI-1
  growth at 0.1 µM: 76%
NCI-H226 [10]
  growth at 0.1 µM: 82%
[11]
  growth at 0.01 µM: 95%
[12]; read-out: GI50
  GI50: 8.87 µM
[12]; [21]
  CC50: > 100 µM
[12]; read-out: TGI
  TGI: > 100 µM
[12]; read-out: pGI50 (converted)
  GI50: 8.91 µM
[12]; [22]
  CC50: > 100 µM
[12]; read-out: pTGI
  TGI: > 100 µM
[13]; read-out: GI50
  GI50: 5.44 µM
[13]; [21]
  CC50: > 100 µM
[13]; read-out: TGI
  TGI: > 100 µM
[13]; read-out: pGI50 (converted)
  GI50: 5.5 µM
[13]; [22]
  CC50: > 100 µM
[13]; read-out: pTGI
  TGI: > 100 µM
SF-268; read-out: GI50
  GI50: 9.98 µM
SF-268; [21]
  CC50: > 100 µM
SF-268; read-out: TGI
  TGI: > 100 µM
SF-268; read-out: pGI50 (converted)
  GI50: 10 µM
SF-268; [22]
  CC50: > 100 µM
SF-268; read-out: pTGI
  TGI: > 100 µM
SW-620
  growth at 1 µM: 89%
[14]
  growth at 0.01 µM: 102%
MCF7; read-out: GI50
  GI50: 26.9 µM
MCF7; [21]
  CC50: > 100 µM
MCF7; read-out: TGI
  TGI: > 100 µM
MCF7; read-out: pGI50 (converted)
  GI50: 26.9 µM
MCF7; [22]
  CC50: > 100 µM
MCF7; read-out: pTGI
  TGI: > 100 µM
[15]
  growth at 0.1 µM: 94%
MDA-MB-231
  growth at 0.1 µM: 99%
Malme-3M [16]
  growth at 0.1 µM: 76%
[17]
  growth at 0.01 µM: 87%
ACHN [18]
  growth at 0.01 µM: 93%
PC-3
  growth at 100 µM: 49%
[19]
  growth at 100 µM: 19%
ACHN [20]
  growth at 100 µM: 6%
